Screens (PubChem)
Fh CTSL1 inh – counter-screen for PFM18AAP inhibitors: inhibitors of F. hepatica cathepsin L1. inhibition, % at 5.96 µM. 0.49% of 300,000 active. AID 1906. recombinant F. hepatica cathepsin L1, Z-Leu-Arg-MCA fluorescence;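 active means inhibition above the mean of all tested compounds plus 3 SD, set per screening campaign, cut at about 17% in these data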;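 further: 0% = plate median of test compound wells and 100% = 1 µM Z-Phe-Ala-diazomethylketone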
Diaphorase act – counter-screen for diaphorase-based assays: diaphorase activators and chemical reducers; 0.005% of 190,000 active; AID 1229; Diaphorase/resazurin coupled assay, resorufin fluorescence, 16 min; hits give high values; 1 = vehicle wells, 0 = NADH-free wells; activation factor at 20 µM;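 active means diaphorase activity raised at least twofold by the compound at 20 µM; inactive means activation factor below 2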
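Measured by – red resorufin fluorescence at 544/590 nm excitation/emission · Test system – Clostridium kluyveri diaphorase, purified enzyme · Incubation – reaction time 16 min, room temperature · Buffer or medium – 50 mM HEPES pH 7.4 with 4.542 mM MgCl2, 0.005% Tween 20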
ATG4B inh – ATG4B (human) cysteine protease inhibition. Q9Y4P1. ATG4B cleavage of LC3-PLA2, NBD-HPC fluorescence, 1 h. inhibition, % at 8.33 µM. 0.51% of 340,000 active; in the data active means inhibition above about 40%
Target sequence (Q9Y4P1 whole entry, looked up): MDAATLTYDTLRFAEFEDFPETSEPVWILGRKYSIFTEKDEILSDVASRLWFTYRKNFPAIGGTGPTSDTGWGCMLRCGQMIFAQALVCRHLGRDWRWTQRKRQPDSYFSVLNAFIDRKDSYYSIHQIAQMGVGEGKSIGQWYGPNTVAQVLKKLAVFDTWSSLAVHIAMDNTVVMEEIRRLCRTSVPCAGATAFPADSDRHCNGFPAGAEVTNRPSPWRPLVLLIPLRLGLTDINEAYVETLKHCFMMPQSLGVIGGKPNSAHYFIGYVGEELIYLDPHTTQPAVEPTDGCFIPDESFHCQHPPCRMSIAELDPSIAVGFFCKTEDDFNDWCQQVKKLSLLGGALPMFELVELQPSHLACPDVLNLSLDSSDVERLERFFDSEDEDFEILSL
HKDC1 inhibitor – HKDC1 (human) hexokinase inhibition; Q2TB90; recombinant HKDC1, G6PDH/diaphorase resazurin coupled fluorescence; inhibition, % at 20 µM; 0.16% of 340,000 active;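 active means inhibition above about 35% when tested at 20 µM, limit read from the data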;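 further: plate controls were DMSO wells with enzyme for no effect and DMSO wells lacking enzyme for full effect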
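System: Recombinant HKDC1 hexokinase | Amount: HKDC1 at 5 µg/mL | Reagent: Glucose with 1 mM ATP | Doses: Single 20 µM dose | Incubation: Reaction time 90 min, room temperature, protected from light | Signal: Coupled resazurin fluorescence, excitation 525 nm, emission 613 nm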
Diaph inh CS – counter-screen for diaphorase-based assays: diaphorase inhibitors and chemical oxidizers; 0.69% of 190,000 active; inhibition, % at 20 µM; diaphorase resazurin-to-resorufin fluorescence, NADH, 16 min; bacterial (C. kluyveri) enzyme, not human;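 active means primary screen inhibition at 20 µM above a set limit, cut at about 50% in these data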;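 further: plate controls were DMSO with full reaction for no effect and wells lacking NADH for full effect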
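Assay system – diaphorase enzyme from Clostridium kluyveri · Amount – diaphorase 0.14 U/mL (working solution) · Times – reaction incubation of 16 min at room temperature · Controls – No-NADH positive control and DMSO neutral control · Signal – resorufin fluorescence 544/590 nm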
ATG4B conf – confirmation of human ATG4B inhibitors; shares compounds with ATG4B inh; ATG4B protease fluorescent substrate cleavage assay; inhibition, % at 8.33 µM; 92% of 320 active; AID 504757; in the data active means inhibition above about 39%
PLA2 counter – inhibits human PLA2, flagging false ATG4B inhibitors; purified PLA2, NBD-C6-HPC fluorescence, 45 min; shares compounds with ATG4B inh; inhibition, % at 8.33 µM; 66% of 1,600 active; AID 588402; in the data active means inhibition above about 50%
Target sequence (P04054 whole entry, looked up): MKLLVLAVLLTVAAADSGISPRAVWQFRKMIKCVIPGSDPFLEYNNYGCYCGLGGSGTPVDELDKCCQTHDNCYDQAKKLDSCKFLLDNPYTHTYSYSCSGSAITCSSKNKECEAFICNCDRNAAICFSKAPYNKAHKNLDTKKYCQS
* hit, by the source's call. A selection: hits, their analogues and other compounds. The true share with any hit is near 1.4%.

For O=C1N/C(=N\N=C\c2cccs2)SC1Cc1ccc(Cl)cc1 (stereo not given) the results were Fh CTSL1 inh 3.9, Diaphorase act 1, ATG4B inh 43.2*, HKDC1 inhibitor -11.8, Diaph inh CS 2.3 and PLA2 counter -0.8.
Screening CCCCNC(=O)c1cn(CC)c2ccc(S(=O)(=O)N3CCCCCC3)cc2c1=O returned Fh CTSL1 inh -0.4, ATG4B inh 4.3 and HKDC1 inhibitor 3.9.
`C/C(N)=C(/C#N)C(=O)CSc1nc2ccccc2c(=O)n1-c1ccc(C)c(Cl)c1` gave Fh CTSL1 inh 1.1, Diaphorase act 0.8, ATG4B inh 46.6*, HKDC1 inhibitor 17.1, Diaph inh CS 16.0 and PLA2 counter 48.9.
O=C(NC(=S)Nc1ccccc1Cl)c1csnn1 was read as Fh CTSL1 inh 0.1, Diaphorase act 1.1, ATG4B inh -5.1, HKDC1 inhibitor -5.2 and Diaph inh CS -7.9.
`O=C(CSc1nc2ccccc2s1)Nc1ccc(Cl)c(C(=O)O)c1` gave Fh CTSL1 inh -1.0, Diaphorase act 0.9, ATG4B inh -14.2, HKDC1 inhibitor -0.3 and Diaph inh CS 14.8.
CCCCCCNC(=O)CC(c1ccccc1)c1cc(Br)ccc1O (stereo not given) was read as Fh CTSL1 inh -4.8, Diaphorase act 0.9, ATG4B inh 41.2*, HKDC1 inhibitor 1.6, Diaph inh CS 8.8 and PLA2 counter 56.1*.
Screening O=C(NC1CCCCC1)C(c1ccccc1)N(C(=O)c1csnn1)C1CCCC1 (stereo not given) returned Fh CTSL1 inh 3.4, ATG4B inh 5.7 and HKDC1 inhibitor 7.4.
Screening Cc1ccc(C)c(NC(=O)CSc2nnc(C3CCCCC3)o2)c1 returned Fh CTSL1 inh 0.7, ATG4B inh -4.0 and HKDC1 inhibitor -8.6.
`S=c1ncc2[nH]c(=S)[nH]c2[nH]1` gave ATG4B inh -3.6 and HKDC1 inhibitor 0.3.
For CCc1ccc(Oc2nnnn2-c2ccc(C(N)=O)cc2)cc1 the results were Fh CTSL1 inh 0.7, Diaphorase act 1, ATG4B inh 59.6*, HKDC1 inhibitor -3.0, Diaph inh CS -4.2 and PLA2 counter 90.9*.
O=C1c2ccccc2N2C(=O)c3ccccc3[C@H]2N1c1ccccc1 was read as Fh CTSL1 inh -0.9, Diaphorase act 0.9, ATG4B inh 55.0*, HKDC1 inhibitor -5.5, Diaph inh CS 8.3 and PLA2 counter 60.7*.
`O=C(Nc1cccc(N=Cc2cc(Cl)cc(Br)c2O)c1)c1ccco1` gave Fh CTSL1 inh 18.2*, Diaphorase act 0.6, ATG4B inh 66.2*, HKDC1 inhibitor 15.1, Diaph inh CS 40.1 and PLA2 counter 56.0*.
`O=[N+]([O-])c1ccccc1-c1cc(-c2cc(Cl)ccc2O)n[nH]1` gave Fh CTSL1 inh 0.2, Diaphorase act 0.8, ATG4B inh 88.3*, HKDC1 inhibitor -6.7, Diaph inh CS 15.1 and PLA2 counter 84.8*.
`CCCCOc1ccc(C(=S)N2CCC(C(N)=O)CC2)cc1` gave Fh CTSL1 inh 3.7, Diaphorase act 0.9, ATG4B inh 81.5*, HKDC1 inhibitor -6.5, Diaph inh CS 10.8 and PLA2 counter 83.6*.
For O=C(/C=C\c1ccccc1OC(=O)c1ccccc1F)c1cc2ccccc2o1 the results were Fh CTSL1 inh -1.5, Diaphorase act 0.9, ATG4B inh 44.6*, HKDC1 inhibitor 26.4, Diaph inh CS 5.2 and PLA2 counter 51.2*.
O=C(Nc1cccc(N=Cc2cc(Br)cc(Br)c2O)c1)c1ccco1 was read as Fh CTSL1 inh -1.8, Diaphorase act 0.4, ATG4B inh 68.7*, HKDC1 inhibitor 18.1, Diaph inh CS 55.0* and PLA2 counter 60.0*.
For S=C(Nc1ccc(Cl)c(Cl)c1)N1CCCC1 the results were Fh CTSL1 inh 3.2, ATG4B inh 9.2 and HKDC1 inhibitor -7.4.
Cc1ccc(OCc2ccc(C(=O)NN)o2)c([N+](=O)[O-])c1 was read as Fh CTSL1 inh 3.6, ATG4B inh -4.5 and HKDC1 inhibitor -2.5.
`COc1cccc(OC)c1C(=O)Nc1cccc(-c2nc3ccccc3[nH]2)c1` gave Fh CTSL1 inh 1.2, Diaphorase act 0.9, ATG4B inh 53.0*, HKDC1 inhibitor -5.1, Diaph inh CS 11.8 and PLA2 counter 62.2*.
COc1ccc(N(CC(=O)Nc2ccccc2C(=O)O)S(=O)(=O)c2ccc(C)c([N+](=O)[O-])c2)cc1 was read as Fh CTSL1 inh -2.2, Diaphorase act 0.8, ATG4B inh 58.8*, HKDC1 inhibitor 11.0, Diaph inh CS 22.8 and PLA2 counter 62.2*.
`Cc1ccc(-n2cc(CN3CCC(O)(c4ccccn4)CC3)c(-c3ccc(F)cc3)n2)cc1` gave Fh CTSL1 inh 0.5, Diaphorase act 0.9, ATG4B inh 61.2*, HKDC1 inhibitor -4.3, Diaph inh CS 5.9 and PLA2 counter 52.3*.
Screening Cc1ccc(C(=O)/C=C/c2ccc(-c3ccccc3[N+](=O)[O-])o2)cc1 returned Fh CTSL1 inh 2.9, Diaphorase act 0.6, ATG4B inh 3.2, HKDC1 inhibitor 5.5 and Diaph inh CS 35.2.
Screening Cc1ccc(NC(=O)CSc2nnc(CNC(=O)c3ccco3)n2C)cc1C returned Fh CTSL1 inh -1.0, ATG4B inh -7.2 and HKDC1 inhibitor -2.5.
For CCOC(=O)c1ccc(N=C2SC(C(=O)Nc3ccc(C(=O)O)cc3)CC(=O)N2Cc2cccs2)cc1 (stereo not given) the results were Fh CTSL1 inh 3.9, Diaphorase act 0.8, ATG4B inh 55.4*, HKDC1 inhibitor -7.1, Diaph inh CS 19.4 and PLA2 counter 55.2*.
For Cc1ccc(NC(=O)c2ccc(C(=O)c3ccccc3)cc2)nc1 the results were Fh CTSL1 inh 1.4, ATG4B inh -3.0 and HKDC1 inhibitor 0.4.
For Cc1ccc(O)c(-c2cc(-c3ccccc3C)[nH]n2)c1 the results were Diaphorase act 0.8, ATG4B inh 55.5*, HKDC1 inhibitor -2.9, Diaph inh CS 21.0 and PLA2 counter 61.9*.
`Cc1oc(=O)c(NC(=O)c2ccccc2)cc1C(N)=O` gave Fh CTSL1 inh -4.4, Diaphorase act 0.9, ATG4B inh -3.5, HKDC1 inhibitor -13.5 and Diaph inh CS 10.9.
